“And” between values parts separate entries of the source, which are not always exact repeats. Equal entries are not always repeated.
Test system: Fibroblast
Experiment: Multiplex assay against human fibroblast
Type: toxicity, cell-based
Method in brief: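 Per cents of healthy-nucleus cells form the tubulin, mitochondrial-mass and membrane-permeability phenotype values. Live cells were stained at seeding with Hoechst33342, BioTracker Green Microtubule Cytoskeleton Dye, MitoTracker Red and Annexin V Alexa Fluor 680. After compound addition they were imaged on a CQ1 microscope at 37°C and 5% CO2, and CellPathfinder machine-learning gating split them into Hoechst high-intensity objects or normal cells, normal cells into healthy, pyknosed or fragmented nuclei, and pyknosed cells into mitotic or apoptotic.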

[1] = 12 h, 1 µM, compound concentration 1 uM, replicate 1
[2] = 12 h, 1 µM, compound concentration 1 uM, replicate 2
[3] = 12 h, 10 µM, compound concentration 10 uM, replicate 1
[4] = 12 h, 10 µM, compound concentration 10 uM, replicate 2
[5] = 24 h, 1 µM, compound concentration 1 uM, replicate 1
[6] = 24 h, 1 µM, compound concentration 1 uM, replicate 2
[7] = 24 h, 10 µM, compound concentration 10 uM, replicate 1
[8] = 24 h, 10 µM, compound concentration 10 uM, replicate 2

SMILES: CC[C@@]1(O)C(=O)OCc2c1cc1n(c2=O)Cc2cc3ccccc3nc2-1 [CAMPTOTHECIN]
- Population Apoptotic (%) [1]: 68% and 80%
- Population Fragmented Nuclei (%) [1]: 42% and 41% and 43%
- Population Healthy Nuclei (%) [1]: 49% and 43% and 37%
- Population Membrane Permeable-Phenotype (%) [1]: 10% and 7% and 5%
- Population Mitochondria Different-Phenotype (%) [1]: 3% and 9% and 7%
- Population Mitotic Cells (%) [1]: 31% and 20% and 19%
- Population Normal (%) [1]: 84% and 52% and 47%
- Population Pyknosed Nuclei (%) [1]: 8% and 15% and 19%
- Total Cell Count [1]: 256 and 440 and 382
- Population Fragmented Nuclei (%) [2]: 64% and 80%
- Population Healthy Nuclei (%) [2]: 32% and 19% and 34%
- Population Hoechst High Intensity Objects (%) [2]: 37% and 59% and 67%
- Population Membrane Permeable-Phenotype (%) [2]: 15% and 16% and 6%
- Population Mitochondria Different-Phenotype (%) [2]: 10% and 12% and 30%
- Population Normal (%) [2]: 62% and 40% and 32%
- Population Pyknosed Nuclei (%) [2]: 3% and 0% and 1%
- Population Tubulin-Different-Phenotype (%) [2]: 21% and 28% and 24%
- Population Apoptotic (%) [3]: 87%
- Population Fragmented Nuclei (%) [3]: 34%
- Population Healthy Nuclei (%) [3]: 43%
- Population Hoechst High Intensity Objects (%) [3]: 27%
- Population Membrane Permeable-Phenotype (%) [3]: 3%
- Population Mitochondria Different-Phenotype (%) [3]: 11%
- Population Mitotic Cells (%) [3]: 12%
- Population Normal (%) [3]: 72%
- Population Pyknosed Nuclei (%) [3]: 21%
- Population Tubulin-Different-Phenotype (%) [3]: 9%
- Total Cell Count [3]: 198
- Population Apoptotic (%) [4]: 50%
- Population Fragmented Nuclei (%) [4]: 65%
- Population Healthy Nuclei (%) [4]: 30%
- Population Hoechst High Intensity Objects (%) [4]: 41%
- Population Membrane Permeable-Phenotype (%) [4]: 7%
- Population Mitochondria Different-Phenotype (%) [4]: 7%
- Population Mitotic Cells (%) [4]: 50%
- Population Normal (%) [4]: 58%
- Population Pyknosed Nuclei (%) [4]: 4%
- Population Tubulin-Different-Phenotype (%) [4]: 7%
- Total Cell Count [4]: 74
- Population Apoptotic (%) [5]: 78% and 72% and 90%
- Population Fragmented Nuclei (%) [5]: 39% and 40% and 34%
- Population Healthy Nuclei (%) [5]: 48% and 43% and 55%
- Population Membrane Permeable-Phenotype (%) [5]: 10% and 4% and 6%
- Population Mitochondria Different-Phenotype (%) [5]: 7% and 15% and 8%
- Population Mitotic Cells (%) [5]: 21% and 27% and 9%
- Population Normal (%) [5]: 54% and 49% and 89%
- Population Pyknosed Nuclei (%) [5]: 12% and 16% and 10%
- Population Tubulin-Different-Phenotype (%) [5]: 16% and 11% and 12%
- Total Cell Count [5]: 414 and 405 and 222
- Population Fragmented Nuclei (%) [6]: 57% and 80% and 66%
- Population Healthy Nuclei (%) [6]: 40% and 18% and 32%
- Population Hoechst High Intensity Objects (%) [6]: 44% and 56% and 68%
- Population Membrane Permeable-Phenotype (%) [6]: 15% and 16% and 0%
- Population Mitochondria Different-Phenotype (%) [6]: 25% and 16% and 28%
- Population Normal (%) [6]: 55% and 43% and 31%
- Population Pyknosed Nuclei (%) [6]: 2% and 1%
- Population Tubulin-Different-Phenotype (%) [6]: 20% and 29% and 36%
- Population Apoptotic (%) [7]: 85%
- Population Fragmented Nuclei (%) [7]: 34%
- Population Healthy Nuclei (%) [7]: 45%
- Population Hoechst High Intensity Objects (%) [7]: 28%
- Population Membrane Permeable-Phenotype (%) [7]: 6%
- Population Mitochondria Different-Phenotype (%) [7]: 9%
- Population Mitotic Cells (%) [7]: 14%
- Population Normal (%) [7]: 71%
- Population Pyknosed Nuclei (%) [7]: 19%
- Population Tubulin-Different-Phenotype (%) [7]: 7%
- Total Cell Count [7]: 201
- Population Apoptotic (%) [8]: 100%
- Population Fragmented Nuclei (%) [8]: 65%
- Population Healthy Nuclei (%) [8]: 31%
- Population Hoechst High Intensity Objects (%) [8]: 42%
- Population Membrane Permeable-Phenotype (%) [8]: 0%
- Population Mitochondria Different-Phenotype (%) [8]: 0%
- Population Mitotic Cells (%) [8]: 0%
- Population Normal (%) [8]: 57%
- Population Pyknosed Nuclei (%) [8]: 2%
- Total Cell Count [8]: 77

SMILES: CCOc1ccn(-c2ccc(F)cc2)c(=O)c1C(=O)Nc1ccc(Oc2ccnc(N)c2Cl)c(F)c1 [BMS-777607]
- Population Apoptotic (%) [1]: 77%
- Population Fragmented Nuclei (%) [1]: 30%
- Population Healthy Nuclei (%) [1]: 58%
- Population Hoechst High Intensity Objects (%) [1]: 13%
- Population Membrane Permeable-Phenotype (%) [1]: 10%
- Population Mitochondria Different-Phenotype (%) [1]: 4%
- Population Mitotic Cells (%) [1]: 22%
- Population Normal (%) [1]: 86%
- Population Pyknosed Nuclei (%) [1]: 10%
- Population Tubulin-Different-Phenotype (%) [1]: 22%
- Total Cell Count [1]: 251
- Population Apoptotic (%) [2]: 100%
- Population Fragmented Nuclei (%) [2]: 56%
- Population Healthy Nuclei (%) [2]: 39%
- Population Hoechst High Intensity Objects (%) [2]: 29%
- Population Membrane Permeable-Phenotype (%) [2]: 17%
- Population Mitochondria Different-Phenotype (%) [2]: 17%
- Population Mitotic Cells (%) [2]: 0%
- Population Normal (%) [2]: 70%
- Population Pyknosed Nuclei (%) [2]: 3%
- Population Tubulin-Different-Phenotype (%) [2]: 47%
- Total Cell Count [2]: 82
- Population Apoptotic (%) [3]: 86%
- Population Fragmented Nuclei (%) [3]: 27%
- Population Healthy Nuclei (%) [3]: 60%
- Population Hoechst High Intensity Objects (%) [3]: 15%
- Population Membrane Permeable-Phenotype (%) [3]: 1%
- Population Mitotic Cells (%) [3]: 13%
- Population Normal (%) [3]: 84%
- Population Pyknosed Nuclei (%) [3]: 12%
- Total Cell Count [3]: 212
- Population Apoptotic (%) [4]: 80%
- Population Fragmented Nuclei (%) [4]: 54%
- Population Healthy Nuclei (%) [4]: 36%
- Population Hoechst High Intensity Objects (%) [4]: 38%
- Population Membrane Permeable-Phenotype (%) [4]: 4%
- Population Mitochondria Different-Phenotype (%) [4]: 4%
- Population Mitotic Cells (%) [4]: 20%
- Population Normal (%) [4]: 61%
- Population Pyknosed Nuclei (%) [4]: 8%
- Population Tubulin-Different-Phenotype (%) [4]: 0%
- Total Cell Count [4]: 92
- Population Apoptotic (%) [5]: 85%
- Population Fragmented Nuclei (%) [5]: 27%
- Population Healthy Nuclei (%) [5]: 62%
- Population Hoechst High Intensity Objects (%) [5]: 11%
- Population Membrane Permeable-Phenotype (%) [5]: 8%
- Population Mitochondria Different-Phenotype (%) [5]: 8%
- Population Mitotic Cells (%) [5]: 14%
- Population Normal (%) [5]: 88%
- Population Pyknosed Nuclei (%) [5]: 10%
- Population Tubulin-Different-Phenotype (%) [5]: 19%
- Total Cell Count [5]: 226
- Population Apoptotic (%) [6]: 50%
- Population Fragmented Nuclei (%) [6]: 63%
- Population Healthy Nuclei (%) [6]: 32%
- Population Hoechst High Intensity Objects (%) [6]: 31%
- Population Membrane Permeable-Phenotype (%) [6]: 10%
- Population Mitochondria Different-Phenotype (%) [6]: 21%
- Population Mitotic Cells (%) [6]: 50%
- Population Normal (%) [6]: 68%
- Population Pyknosed Nuclei (%) [6]: 3%
- Population Tubulin-Different-Phenotype (%) [6]: 31%
- Total Cell Count [6]: 85
- Population Apoptotic (%) [7]: 80%
- Population Fragmented Nuclei (%) [7]: 26%
- Population Healthy Nuclei (%) [7]: 62%
- Population Hoechst High Intensity Objects (%) [7]: 9%
- Population Membrane Permeable-Phenotype (%) [7]: 0%
- Population Mitochondria Different-Phenotype (%) [7]: 4%
- Population Mitotic Cells (%) [7]: 19%
- Population Normal (%) [7]: 90%
- Total Cell Count [7]: 214
- Population Apoptotic (%) [8]: 50%
- Population Fragmented Nuclei (%) [8]: 54%
- Population Healthy Nuclei (%) [8]: 35%
- Population Hoechst High Intensity Objects (%) [8]: 35%
- Population Membrane Permeable-Phenotype (%) [8]: 5%
- Population Mitochondria Different-Phenotype (%) [8]: 10%
- Population Mitotic Cells (%) [8]: 50%
- Population Normal (%) [8]: 64%
- Population Pyknosed Nuclei (%) [8]: 10%
- Population Tubulin-Different-Phenotype (%) [8]: 0%
- Total Cell Count [8]: 88

From ChEMBL document CHEMBL4689842, “EUbOPEN Chemogenomics Library wave 1” (2021)
